Test results taken from ChEMBL document CHEMBL3286189, “Discovery and SAR studies of a novel class of cytotoxic 1,4-disubstituted piperidines via Ugi reaction” (Eur J Med Chem, 2014).

Legend:
CAKI-1 [1] = assay: Cytostatic activity against human Caki1 cells assessed as inhibition of cell proliferation after 96 hrs by coulter counting analysis; assay type: functional, cell-based; settings: CAKI-1, 96 h
Procedure, shortened: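 Anti-proliferative testing extended to human kidney Caki-1 and human liver Huh-7 tumour cells. The value reported is the IC50, the concentration that inhibits tumour cell growth by 50%.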

CCRF-CEM = assay: Anticancer activity against human CCRF-CEM cells; assay type: functional
Procedure, shortened: (§1)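 Values come from the NCI 60-cell-line human tumour panel, run on a single analog. Cytostatic and cytotoxic responses were read for each cell line across graded molar concentrations of that compound.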

HL-60 = assay: Anticancer activity against human HL60 (TB) cells; assay type: functional
Procedure, shortened: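 Run within the broad NCI-60 human tumour cell line panel screen of the National Cancer Institute.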

[2] = Anticancer activity against human MOLT4 cells; assay type: functional; procedure, shortened: as §1
[3] = Anticancer activity against human HOP92 cells; assay type: functional; procedure, shortened: as §1
NCI-H226 = assay: Anticancer activity against human NCI-H226 cells; assay type: functional; procedure, shortened: as §1
HCT-116 = assay: Anticancer activity against human HCT116 cells; assay type: functional; procedure, shortened: as §1
[4] = Anticancer activity against human HCT15 cells; assay type: functional; procedure, shortened: as §1
[5] = Anticancer activity against human SF295 cells; assay type: functional; procedure, shortened: as §1
SNB-75 = assay: Anticancer activity against human SNB75 cells; assay type: functional; procedure, shortened: as §1
[6] = Anticancer activity against human LOXIMVI cells; assay type: functional; settings: LOX IMVI; procedure, shortened: as §1
SK-MEL-5 = assay: Anticancer activity against human SK-MEL-5 cells; assay type: functional; procedure, shortened: as §1
[7] = Anticancer activity against human UACC62 cells; assay type: functional
Procedure, shortened: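 Assayed in the NCI Cancer-60 human tumour cell line panel, with activity read across several log-step concentrations.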

IGROV-1 = assay: Anticancer activity against human IGROV1 cells; assay type: functional; procedure, shortened: as §1
NCI/ADR-RES = assay: Anticancer activity against human NCI/ADR-RES cells; assay type: functional; procedure, shortened: as §1
CAKI-1 [8] = assay: Anticancer activity against human Caki1 cells; assay type: functional
PC-3 = assay: Anticancer activity against human PC3 cells; assay type: functional; procedure, shortened: as §1
DU-145 = assay: Anticancer activity against human DU145 cells; assay type: functional; procedure, shortened: as §1
MCF7 = assay: Anticancer activity against human MCF7 cells; assay type: functional; procedure, shortened: as §1
[9] = read-out: pLC50 (the source's name) (converted)

## CC(C)(C)OC(=O)N[C@@H](Cc1ccccc1)C(=O)N(Cc1ccccc1)C1(C(=O)NCc2ccccc2)CCN(Cc2ccccc2)CC1
CAKI-1 [1]
  IC50: 9.5 µM
CCRF-CEM
  GI50: 3.31 µM
CCRF-CEM; [9]
  CC50: > 100 µM
CCRF-CEM; read-out: pTGI
  TGI: > 100 µM
HL-60
  GI50: 2.51 µM
HL-60; [9]
  CC50: > 100 µM
HL-60; read-out: pTGI (converted)
  TGI: 6.17 µM
[2]; MOLT-4
  GI50: 1.82 µM
[2]; MOLT-4, read-out: pLC50 (the source's name) (converted)
  CC50: > 100 µM
[2]; MOLT-4, read-out: pTGI (converted)
  TGI: 6.31 µM
[3]; HOP-92
  GI50: 1.45 µM
[3]; HOP-92, read-out: pLC50 (the source's name) (converted)
  CC50: > 100 µM
[3]; HOP-92, read-out: pTGI (converted)
  TGI: 5.37 µM
NCI-H226
  GI50: 3.24 µM
NCI-H226; [9]
  CC50: > 100 µM
NCI-H226; read-out: pTGI
  TGI: > 100 µM
HCT-116
  GI50: 2.4 µM
HCT-116; [9]
  CC50: > 100 µM
HCT-116; read-out: pTGI (converted)
  TGI: 10 µM
[4]; HCT-15
  GI50: 3.16 µM
[4]; HCT-15, read-out: pLC50 (the source's name) (converted)
  CC50: > 100 µM
[4]; HCT-15, read-out: pTGI
  TGI: > 100 µM
[5]; SF-295
  GI50: 2.88 µM
[5]; SF-295, read-out: pLC50 (the source's name) (converted)
  CC50: > 100 µM
[5]; SF-295, read-out: pTGI
  TGI: > 100 µM
SNB-75
  GI50: 2.95 µM
SNB-75; [9]
  CC50: > 100 µM
SNB-75; read-out: pTGI
  TGI: > 100 µM
[6]
  GI50: 3.63 µM
[6]; [9]
  CC50: > 100 µM
[6]; read-out: pTGI (converted)
  TGI: 21.4 µM
SK-MEL-5
  GI50: 1.74 µM
SK-MEL-5; [9]
  CC50: 6.31 µM
SK-MEL-5; read-out: pTGI (converted)
  TGI: 3.31 µM
[7]; UACC-62
  GI50: 2.51 µM
[7]; UACC-62, read-out: pLC50 (the source's name) (converted)
  CC50: > 100 µM
[7]; UACC-62, read-out: pTGI (converted)
  TGI: 7.94 µM
IGROV-1
  GI50: 5.75 µM
IGROV-1; [9]
  CC50: > 100 µM
IGROV-1; read-out: pTGI
  TGI: > 100 µM
NCI/ADR-RES
  GI50: 2.88 µM
NCI/ADR-RES; [9]
  CC50: > 100 µM
NCI/ADR-RES; read-out: pTGI (converted)
  TGI: 46.8 µM
CAKI-1 [8]
  GI50: 2.34 µM
CAKI-1 [8]; [9]
  CC50: > 100 µM
CAKI-1 [8]; read-out: pTGI
  TGI: > 100 µM
PC-3
  GI50: 2.45 µM
PC-3; [9]
  CC50: > 100 µM
PC-3; read-out: pTGI
  TGI: > 100 µM
DU-145
  GI50: 5.37 µM
DU-145; [9]
  CC50: > 100 µM
DU-145; read-out: pTGI
  TGI: > 100 µM
MCF7
  GI50: 2.82 µM
MCF7; [9]
  CC50: > 100 µM
MCF7; read-out: pTGI (converted)
  TGI: 19.1 µM
